pIC50: −log10 of the molar value.

A short description of series [1]: Cytotoxicity against human Bel7402 cells after 48 hrs by MTT assay. Type of series: cell-based, Bel-7402. Conditions: for Activity: human, bel-7402, 48 h; for IC50: bel-7402; for pIC50: Homo sapiens, Bel-7402, 48 h, read-out: IC50; call rule not given here. The method, boiled down:
(§1)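 Cells seeded in 96-well plates and exposed to serial dilutions of test compound spanning 10-2 to 102 µM. Incubated 48 h at 37 °C in humidified air with 5% CO2. Growth inhibition read by MTT. IC50 taken as the concentration (µM) giving 50% inhibition of cell growth.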

In another series the test system is HL-60. Kind of series: Cytotoxicity against human HL60 cells after 48 hrs by MTT assay. It counts as cell-based. Particulars: for Activity: human, hl-60, 48 h; for pIC50: Homo sapiens, HL-60, 48 h. The method, boiled down: as §1
(Tetrazolium dyes change colour on reduction, which living cells bring about.)

Series [2] can be described thus: Cytotoxicity against human BGC823 cells after 48 hrs by MTT assay. Conditions: for Activity: human, bgc-823, 48 h; for pIC50: Homo sapiens, BGC-823, 48 h. It counts as cell-based, BGC-823. The method, boiled down:
as §1

Take `COC(=O)C1=CC[C@@]23CC[C@@H]([C@@](C)(/C=C/C=C(\C)C(=O)OCC(O)CO)OC2=O)[C@@]3(O)CC1` (stereo partly drawn): the Activity entry (in series [1]; with HL-60; in series [2]) was “Not Active” in each case.
On to `CC1=CC[C@@]23CC[C@@H]([C@@](C)(/C=C/C=C(\C)C(=O)OCC(O)CO)OC2=O)[C@@]3(O)CC1` (stereo partly drawn), for which the Activity result (in series [1]; with HL-60; in series [2]) was “Not Active” in each case.
On to `CC1=CC[C@@]23CC[C@@H]([C@@](C)(/C=C/C=C(\C)C(=O)O[C@@H]4O[C@H](CO)[C@@H](O)[C@H](O)[C@H]4O)OC2=O)[C@@]3(O)CC1`, for which, in series [1], the IC50 result is on record as “Not Active”. The Activity entry (in the series on HL-60; in series [2]) was “Not Active” in each case.
As for `CC1=CC[C@@]23CC[C@@H]([C@@](C)(/C=C/C=C(\C)C(=O)O)OC2=O)[C@@]3(O)CC1` [DEACETYLPSEUDOLARIC ACID A], the Activity result (in series [1]; in the series with HL-60; in series [2]) was “Not Active” throughout.
As usually defined, the pIC50 is −log10 of the IC50, conventionally taken in molar units. With `O=c1[nH]cc(F)c(=O)[nH]1` [FLUOROURACIL], the pIC50 in series [1] is 4.63; in the series with HL-60, 6.80; in series [2] it was 4.51.
For `CC(=O)O[C@]12CCC(C)=CC[C@]13CC[C@H]2[C@@](C)(/C=C/C=C(\C)C(=O)O)OC3=O` [PSEUDOLARIC ACID A], in that order: less than 4.00, 5.82 and less than 4.00.
For `COC(=O)C1=CC[C@@]23CC[C@@H]([C@@](C)(/C=C/C=C(\C)C(=O)O)OC2=O)[C@@]3(OC(C)=O)CC1` [PSEUDOLARIC ACID B], in that order: less than 4.00, 6.23 and less than 4.00.
On to `CC(=O)O[C@]12CCC(C(=O)O)=CC[C@]13CC[C@H]2[C@@](C)(/C=C/C=C(\C)C(=O)O)OC3=O` [PSEUDOLARIC ACID C2], for which the Activity result (in series [1]; with HL-60) was “Not Active” throughout. The compound also gave a pIC50 in series [2] of less than 4.00.
In the case of `COC(=O)C1=CC[C@@]23CC[C@@H]([C@@](C)(/C=C/C=C(\C)C(=O)O)OC2=O)[C@@]3(O)CC1` [PSEUDOLARIC ACID C], the IC50 entry in series [1] is listed as “Not Active”. Moreover, the Activity entry (in the series on HL-60; in series [2]) was “Not Active” in each case.
For `CC(=O)O[C@]12CC=C(C)C(=O)C[C@]13CC[C@H]2[C@@](C)(/C=C/C=C(\C)C(=O)O)OC3=O` [PSEUDOLARIC ACID F], the pIC50 is less than 4.00 in series [1] and 4.26 in the series with HL-60. In series [2], the Activity result is listed as “Not Active”.
Consider `CC(=O)O[C@]12CC=C(C)[C@H](O)C[C@]13CC[C@H]2[C@@](C)(/C=C/C=C(\C)C(=O)O)OC3=O` [PSEUDOLARIC ACID G], for which the values for the pIC50 (in series [1]; in the series with HL-60; in series [2]) were less than 4.00, 4.96 and less than 4.00, respectively.
